According to ChEMBL document CHEMBL1137174, “Synthesis and structural-activity relationships of 3-hydroxyquinazoline-2,4-dione antibacterial agents” (2004):
Converted amounts (≈) assume the structure as drawn.

What was measured:
Escherichia coli [1] = experiment: Minimum inhibitory concentration required against Gram-negative Escherichia coli WT; assay type: functional
How it was run: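 Standard microtitration MIC determination against wild-type E. coli strain MC4100.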

Escherichia coli [2] = experiment: Minimum inhibitory concentration required against Gram-negative Escherichia coli LKY; assay type: functional
How it was run: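 Standard microtitration MIC determination against E. coli LKY, a cell-wall-deficient, semi-permeable strain.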

Escherichia coli [3] = experiment: Minimum inhibitory concentration required against Gram-negative Escherichia coli TLC; assay type: functional
Enterococcus faecalis = experiment: Minimum inhibitory concentration required against Gram-positive Enterococcus faecalis; assay type: functional
Staphylococcus aureus = experiment: Minimum inhibitory concentration required against Gram-positive Staphylococcus aureus; assay type: functional
Streptococcus pyogenes = experiment: Minimum inhibitory concentration required against Gram-positive Streptococcus pyogenes; assay type: functional
[4] = target: DNA gyrase (Escherichia coli) (UniProt P0AES6+P0AES4); experiment: Concentration required to inhibit in vitro DNA gyrase activity isolated from Escherichia coli; assay type: protein-complex assay
How it was run: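 DNA gyrase isolated and purified from E. coli H560. The end point is the lowest drug concentration […] that gives detectable cleavage of relaxed bacterial Col E1 plasmid DNA. Cleavage is read by agarose gel electrophoresis with ethidium bromide staining.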

| MIC (Escherichia coli [1]) | MIC (Escherichia coli [2]) | MIC (Escherichia coli [3]) | MIC (Enterococcus faecalis) | MIC (Staphylococcus aureus) | MIC (Streptococcus pyogenes) | Activity [4] | SMILES |
| --- | --- | --- | --- | --- | --- | --- | --- |
| 32 µg/mL (≈ 100 µM) | 0.5 µg/mL (≈ 1.57 µM) | 0.5 µg/mL (≈ 1.57 µM) | 64 µg/mL (≈ 200 µM) | 8 µg/mL (≈ 25.1 µM) | 8 µg/mL (≈ 25.1 µM) | 13 µM | O=c1c2cc(F)c(N3CCCC3)cc2n(CC2CC2)c(=O)n1O |
| 8 µg/mL (≈ 26.2 µM) | 0.1 µg/mL (≈ 0.328 µM) | 0.13 µg/mL (≈ 0.426 µM) |  | 1 µg/mL (≈ 3.28 µM) | 16 µg/mL (≈ 52.4 µM) | 7 µM | O=c1c2cc(F)c(N3CCCC3)cc2n(C2CC2)c(=O)n1O |
| 1 µg/mL (≈ 3.12 µM) | 0.3 µg/mL (≈ 0.937 µM) | 0.25 µg/mL (≈ 0.78 µM) |  | 32 µg/mL (≈ 99.9 µM) | 4 µg/mL (≈ 12.5 µM) | 2 µM | N[C@H]1CCN(c2cc3c(cc2F)c(=O)n(O)c(=O)n3C2CC2)C1 |
| > 64 µg/mL | 32 µg/mL (≈ 84.8 µM) | 32 µg/mL (≈ 84.8 µM) | 64 µg/mL (≈ 170 µM) | 64 µg/mL (≈ 170 µM) | 32 µg/mL (≈ 84.8 µM) | > 100 µM | O=c1c2cc(F)c(N3CCCC3)cc2n(-c2ccc(F)cc2F)c(=O)n1O |
| 32 µg/mL (≈ 115 µM) | 16 µg/mL (≈ 57.3 µM) | 8 µg/mL (≈ 28.6 µM) | > 64 µg/mL | > 64 µg/mL | > 64 µg/mL | > 100 µM | Cn1c(=O)n(O)c(=O)c2cc(F)c(N3CCCC3)cc21 |
| 8 µg/mL (≈ 23.9 µM) | 1 µg/mL (≈ 2.99 µM) | 1 µg/mL (≈ 2.99 µM) |  | 16 µg/mL (≈ 47.9 µM) | 2 µg/mL (≈ 5.98 µM) |  | NCC1CCN(c2cc3c(cc2F)c(=O)n(O)c(=O)n3C2CC2)C1 (configuration not stated) |
| > 64 µg/mL | 2 µg/mL (≈ 6.82 µM) | 1 µg/mL (≈ 3.41 µM) |  | 32 µg/mL (≈ 109 µM) | 32 µg/mL (≈ 109 µM) | > 100 µM | CCn1c(=O)n(O)c(=O)c2cc(F)c(N3CCCC3)cc21 |
| 64 µg/mL (≈ 241 µM) | 32 µg/mL (≈ 121 µM) | 16 µg/mL (≈ 60.3 µM) |  | 8 µg/mL (≈ 30.2 µM) | 32 µg/mL (≈ 121 µM) | > 100 µM | O=c1[nH]c2cc(N3CCCC3)c(F)cc2c(=O)n1O |
| > 64 µg/mL | 32 µg/mL (≈ 90 µM) | 16 µg/mL (≈ 45 µM) | > 64 µg/mL | 16 µg/mL (≈ 45 µM) | 32 µg/mL (≈ 90 µM) | > 100 µM | O=c1c2cc(F)c(N3CCCC3)cc2n(Cc2ccccc2)c(=O)n1O |
| 16 µg/mL (≈ 52.2 µM) | 0.25 µg/mL (≈ 0.816 µM) | 0.5 µg/mL (≈ 1.63 µM) |  | > 64 µg/mL | > 64 µg/mL | 18 µM | NC1CN(c2cc3c(cc2F)c(=O)n(O)c(=O)n3C2CC2)C1 |

The next lines start with the molecule.

| SMILES | MIC (Escherichia coli [1]) | MIC (Escherichia coli [2]) | MIC (Escherichia coli [3]) | MIC (Enterococcus faecalis) | MIC (Staphylococcus aureus) | MIC (Streptococcus pyogenes) | Activity [4] |
| --- | --- | --- | --- | --- | --- | --- | --- |
| O=C(O)c1cn(C2CC2)c2cc(N3CCNCC3)c(F)cc2c1=O [CIPROFLOXACIN] |  |  |  | 0.4 µg/mL (≈ 1.21 µM) | 4 µg/mL (≈ 12.1 µM) | 2 µg/mL (≈ 6.04 µM) | 0.4 µM |
| O=c1c2cc(F)c(N3C[C@@H]4CCCN[C@@H]4C3)cc2n(C2CC2)c(=O)n1O | 8 µg/mL (≈ 22.2 µM) | 2 µg/mL (≈ 5.55 µM) | 1 µg/mL (≈ 2.77 µM) | 64 µg/mL (≈ 178 µM) | 32 µg/mL (≈ 88.8 µM) | 32 µg/mL (≈ 88.8 µM) | 5 µM |
| CC(C)(N)[C@@H]1CCN(c2cc3c(cc2F)c(=O)n(O)c(=O)n3C2CC2)C1 | 8 µg/mL (≈ 22.1 µM) | 2 µg/mL (≈ 5.52 µM) | 0.5 µg/mL (≈ 1.38 µM) | 16 µg/mL (≈ 44.1 µM) | 16 µg/mL (≈ 44.1 µM) | 32 µg/mL (≈ 88.3 µM) | 2.2 µM |
| C[C@H](N)[C@@H]1CCN(c2cc3c(cc2F)c(=O)n(O)c(=O)n3C2CC2)C1 | 8 µg/mL (≈ 23 µM) | 0.12 µg/mL (≈ 0.344 µM) | 0.12 µg/mL (≈ 0.344 µM) | 4 µg/mL (≈ 11.5 µM) | 1 µg/mL (≈ 2.87 µM) | 0.5 µg/mL (≈ 1.44 µM) | 6.4 µM |
| N[C@H]1CCN(c2c(F)cc3c(=O)n(O)c(=O)n(C4CC4)c3c2Cl)C1 | 2 µg/mL (≈ 5.64 µM) | 0.5 µg/mL (≈ 1.41 µM) | 1 µg/mL (≈ 2.82 µM) | 32 µg/mL (≈ 90.2 µM) | 16 µg/mL (≈ 45.1 µM) | 4 µg/mL (≈ 11.3 µM) | 1 µM |
| O=c1c2cc(F)c(-n3ccnc3)cc2n(C2CC2)c(=O)n1O | > 64 µg/mL | 8 µg/mL (≈ 26.5 µM) | 2 µg/mL (≈ 6.62 µM) | 64 µg/mL (≈ 212 µM) | 64 µg/mL (≈ 212 µM) | 64 µg/mL (≈ 212 µM) | 0.4 µM |
| N[C@H]1CCN(c2c(F)cc3c(=O)n(O)c(=O)n(C4CC4)c3c2F)C1 | 8 µg/mL (≈ 23.6 µM) | 2 µg/mL (≈ 5.91 µM) | 1 µg/mL (≈ 2.96 µM) | 16 µg/mL (≈ 47.3 µM) | 32 µg/mL (≈ 94.6 µM) | 16 µg/mL (≈ 47.3 µM) | 0.28 µM |
| O=c1c2cc(F)c(N3CCC(CNCC(F)(F)F)C3)cc2n(C2CC2)c(=O)n1O (configuration not stated) | > 64 µg/mL | 1 µg/mL (≈ 2.4 µM) | 0.5 µg/mL (≈ 1.2 µM) | 16 µg/mL (≈ 38.4 µM) | 4 µg/mL (≈ 9.61 µM) | 16 µg/mL (≈ 38.4 µM) | 8 µM |
| CN1CC2CN(c3cc4c(cc3F)c(=O)n(O)c(=O)n4C3CC3)CC2C1 (configuration not stated) | 4 µg/mL (≈ 11.1 µM) | 2 µg/mL (≈ 5.55 µM) | 1 µg/mL (≈ 2.77 µM) | 32 µg/mL (≈ 88.8 µM) | 32 µg/mL (≈ 88.8 µM) | 32 µg/mL (≈ 88.8 µM) | 7.8 µM |
| N[C@@H]1[C@H]2CN(c3cc4c(cc3F)c(=O)n(O)c(=O)n4C3CC3)C[C@@H]12 | 1 µg/mL (≈ 3.01 µM) | 0.25 µg/mL (≈ 0.752 µM) | 0.25 µg/mL (≈ 0.752 µM) | 4 µg/mL (≈ 12 µM) | 4 µg/mL (≈ 12 µM) | 2 µg/mL (≈ 6.02 µM) | 0.7 µM |
| CN[C@@H](C)[C@@H]1CCN(c2cc3c(cc2F)c(=O)n(O)c(=O)n3C2CC2)C1 | 32 µg/mL (≈ 88.3 µM) | 4 µg/mL (≈ 11 µM) | 2 µg/mL (≈ 5.52 µM) | 16 µg/mL (≈ 44.1 µM) | 16 µg/mL (≈ 44.1 µM) | 2 µg/mL (≈ 5.52 µM) | 6.2 µM |
